Measurements from publication PMC6593619 (Clinical Pharmacology and Therapeutics, 2019).
Read-outs that look alike come from different tables or passages of the source.

Assays:
[1] = format: in vivo, human; conditions: for Relative difference in Cmax C vs. A (95% CI): esomeprazole 3 hours prior vs regorafenib alone; for Relative difference in Cmax B vs. A (95% CI): esomeprazole concomitant vs regorafenib alone; for Cmax (geomean (CV)) / Tmax: plasma; for Cmax (geomean (CV)): CV in %; for Tmax: human, oral, Tmax (median (IQR))
Procedure, shortened: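 mCRC or GIST patients: regorafenib 120 or 160 mg daily, 14-day loading, 5 days alone or with esomeprazole 40 mg daily (concomitant or 3 h prior); sequence A-B-C or C-B-A. Plasma predose to 24 h on days 21, 49, 77; UPLC-MS/MS. Log Cmax: mixed model (treatment, sequence, phase fixed; subject random), geometric-mean ratio, Bonferroni 97.5% CI. Tmax: Wilcoxon signed rank.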

[2] = mCRC, unselected group, third or fourth line; cited from earlier work
Toxicity = format: in vivo, human; conditions: whole study period
Procedure, shortened: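 Incidence of toxicity tallied per phase in patients on regorafenib 120 or 160 mg daily, alone or with esomeprazole 40 mg daily; only toxicity new or worsened relative to baseline counted.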

[3] = compared with other TKIs, despite solid dispersion formulation; cited from earlier work
[4] = after oral administration; cited from earlier work
[5] = cited from earlier work
[6] = erlotinib combined with omeprazole; cited from earlier work
[7] = phase A: regorafenib alone, 120 mg at steady state
[8] = phase A: regorafenib alone, 120 mg once daily at steady state
[9] = phase B: regorafenib + esomeprazole 40 mg concomitant
[10] = phase B: regorafenib + esomeprazole concomitant
[11] = phase C: regorafenib + esomeprazole 40 mg 3 hours prior
[12] = phase C: regorafenib + esomeprazole 3 hours prior

| Structure (SMILES) | Relative difference in Cmax C vs. A (95% CI) [1] | Relative difference in Cmax B vs. A (95% CI) [1] | Tmax (median (IQR)) [1, 7] | Cmax (geomean (CV)) [1, 8] | Cmax (geomean (CV)) [1, 9] | Tmax (median (IQR)) [1, 10] | Cmax (geomean (CV)) [1, 11] | Tmax (median (IQR)) [1, 12] | other results |
| --- | --- | --- | --- | --- | --- | --- | --- | --- | --- |
| CNC(=O)c1cc(Oc2ccc(NC(=O)Nc3ccc(Cl)c(C(F)(F)F)c3)c(F)c2)cc[n+]1[O-] [M‐2] | −9.3% (−38.1 to 32.9%) | −11.0% (−38.7 to 29.1%) | 3.3 (2.0–6.0) hours | 2.9 (72.0) μg/mL | 2.6 (60.9) μg/mL | 2.6 (2.1–3.5) hours | 2.6 (44.2) μg/mL | 3.5 (2.5–6.0) hours |  |
| CNC(=O)c1cc(Oc2ccc(NC(=O)Nc3ccc(Cl)c(C(F)(F)F)c3)c(F)c2)ccn1 [Regorafenib, 4‐[4‐({[4‐chloro‐3‐(trifluoromethyl)phenyl]carbamoyl}amino)‐3‐fluorophenoxy]‐N‐methylpyridine‐2‐carboxamide] | −12.1% (−32.0 to 13.8%) | −16.5% (−34.9 to 7.0%) |  |  |  |  |  |  | Median overall survival increase compared with placebo [2]: 1.4 months; Pharmacokinetic interaction with esomeprazole ([1]; esomeprazole concomitant or 3 hours prior): did not reveal a significant pharmacokinetic interaction; Tmax ([1]; 120 mg, phase A: regorafenib alone, 120 mg at steady state): 2.5 h; Tmax [1, 10]: 2.5 h; Tmax [1, 12]: 3 h; Incidence of anorexia ≥ grade 3 (Toxicity): 14%; Incidence of hand/foot skin reaction ≥ grade 3 (Toxicity): 14%; Incidence of hypertension ≥ grade 3 (Toxicity): 64%; Incidence of anorexia (Toxicity; all grades): 71%; Incidence of fatigue (Toxicity; all grades): 71%; Incidence of hand/foot skin reaction (Toxicity; all grades): 64%; Incidence of hypertension (Toxicity; all grades): 71%; Incidence of stomatitis (Toxicity; all grades): 57%; Incidence of hoarseness (Toxicity; all grades, 14 patients): 79%; Solubility [3]: low solubility; Time of maximum concentration (Tmax) [4]: 3 to 4 h; Basic predicted pKa [5]: around 2 |
| NC(=O)c1cc(Oc2ccc(NC(=O)Nc3ccc(Cl)c(C(F)(F)F)c3)c(F)c2)cc[n+]1[O-] [M‐5] | −9.1% (−43.2 to 45.5%) | −10.4% (−34.6 to 22.8%) | 2.6 (1.5–4.0) hours | 1.6 (118.8) μg/mL | 1.4 (132.4) μg/mL | 2.3 (1.5–8.0) hours | 1.4 (107.6) μg/mL | 3.5 (2.5–6.0) hours |  |
| C#Cc1cccc(Nc2ncnc3cc(OCCOC)c(OCCOC)cc23)c1 [erlotinib] |  |  |  |  |  |  |  |  | Decrease in systemic exposure [6]: 46% |
